Measurements: ChEMBL document CHEMBL4311948, “Exploring the Natural Piericidins as Anti-Renal Cell Carcinoma Agents Targeting Peroxiredoxin 1” (J Med Chem, 2019)
pIC50, pKd: −log10 of the molar value. Active and inactive are the calls of the source. The rule behind the calls is not given here.

What was measured:
ACHN [1] = test: Up regulation of nuclear PRDX1 expression in human ACHN cells at 25 to 50 nM measured after 24 hrs by immunoblot analysis; format: functional, cell-based
Outline: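 ACHN cells treated 24 h with 25 or 50 nM, then nuclear and cytosolic extracts prepared. Lysis in RIPA buffer, BCA quantitation, 30–50 μg protein resolved on 10% or 12% gels. Blotted with anti-PRDX1 (1:1000) and β-actin (1:3000), band ratio PRDX1/β-actin reported as fold change. Mean ± SD.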

Peroxiredoxin-1 = molecular target: T1, Peroxiredoxin-1 (Homo sapiens, UniProt Q06830); test: Binding affinity to full-length human PRDX1 by surface plasmon resonance analysis
T1 sequence (Q06830 whole entry): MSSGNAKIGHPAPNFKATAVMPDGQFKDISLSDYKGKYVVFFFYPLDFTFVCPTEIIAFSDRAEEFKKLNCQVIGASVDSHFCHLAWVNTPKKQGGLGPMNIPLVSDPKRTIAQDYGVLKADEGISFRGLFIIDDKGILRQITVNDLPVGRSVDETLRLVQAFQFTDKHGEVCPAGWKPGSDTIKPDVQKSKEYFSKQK
Outline: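 Full-length human PRDX1 immobilised on a CM5 chip (Biacore T100). Analyte concentration series diluted in 10 mM Hepes pH 7.4, injected over the protein surface and a protein-free reference surface in a single step.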

ACHN [2] = test: Induction of apoptosis in human ACHN cells assessed as necrotic cells at 50 nM measured after 24 hrs by Annexin V-FITC/propidium iodide staining based flow cytometry (reference value: 0%); format: functional
ACHN [3] = test: Down regulation of SOD2 mRNA expression in human ACHN cells at 25 to 50 nM measured after 24 hrs by qRT-PCR analysis; format: functional, cell-based
ACHN [4] = test: Antitumor activity against human ACHN cells xenografted in Balb/c nu/nu mouse assessed as tumor weight at 0.8 mg/kg, ip administered once daily for 21 days measured post-last dose by caliper method (reference value: 0.55 +/- 0.13 g); format: functional
Outline: (§1)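 Male athymic Balb/c nu/nu mice, four weeks old, acclimatised 1 week. 10^7 ACHN cells in 0.2 mL PBS injected into the right flank. At about 150 mm3, mice randomised into PBS control or 0.8 mg/kg groups, dosed ip daily for three weeks. Tumours measured by caliper (volume = 0.5 × L × W²) with body weight recorded. Endpoint tumour weight, sections stained by H&E and TUNEL. Tissue lysed for immunoblot.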

Mus musculus = test: Up regulation of PRDX1 expression in human ACHN cells xenografted Balb/c nu/nu mouse at 0.8 mg/kg, ip administered once daily for 21 days measured post-last dose by immunoblot analysis; format: functional, organism-based; outline: as §1
OS-RC-2 = test: Cytotoxicity against human OS-RC2 cells assessed as reduction in cell viability measured after 72 hrs by CCK8 assay; format: functional, cell-based; conditions: OS-RC-2, 72 h
Outline: (§2)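 Cells were grown in 10% FBS medium: MEM for ACHN, RPMI1640 for OS-RC-2 and 786-O, DMEM for HK-2. They were seeded at 400–800 cells/well in 384-well plates and treated with a range of compound concentrations or solvent control, with sorafenib as positive control. After 72 h, CCK-8 absorbance was read at 450 nm in triplicate, and IC50 was taken from dose-response curves.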

[5] = Toxicity in Balb/c nu/nu mouse xenografted with human ACHN cells assessed as effect on survival at 0.8 mg/kg, ip administered once daily for 21 days; format: organism-based; conditions: in vivo, 504 h; outline: as §1
ACHN [6] = test: Down regulation of ETS1 mRNA expression in human ACHN cells at 25 to 50 nM measured after 24 hrs by qRT-PCR analysis; format: functional, cell-based
ACHN [7] = test: Induction of apoptosis in human ACHN cells assessed as early apoptotic cells at 50 nM measured after 48 hrs by Annexin V-FITC/propidium iodide staining based flow cytometry (reference value: 0%); format: functional
ACHN [8] = test: Down regulation of EGFR mRNA expression in human ACHN cells at 25 to 50 nM measured after 24 hrs by qRT-PCR analysis; format: functional, cell-based
ACHN [9] = test: Induction of apoptosis in human ACHN cells assessed as late apoptotic cells at 50 nM measured after 24 hrs by Annexin V-FITC/propidium iodide staining based flow cytometry (reference value: 0%); format: functional
[10] = molecular target: T2, Peroxiredoxin-1 (Homo sapiens) (UniProt Q06830); test: Activation of PRDX1 in human ACHN cells assessed as reduction in reactive oxygen species level at 25 to 50 nM measured after 24 hrs by Cell-rox reagent-based flow cytometry
T2 sequence (whole entry): T1 sequence (Q06830 whole entry)
Outline: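 ACHN cells grown 24 h in MEM + 10% FBS, reseeded at 2 × 10^4 cells/well and exposed to 0, 25 or 50 nM for 24 h. Harvested cells loaded with CellROX oxidative stress reagent 5 μM, 30 min at 37 °C in the dark, then read by flow cytometry. shPRDX1 line: stable knockdown selected with puromycin (1 μg/mL) before dosing. Mean ± SD.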

ACHN [11] = test: Up regulation of PRDX1 mRNA expression in human ACHN cells at 25 to 50 nM measured after 24 hrs by qRT-PCR analysis; format: functional, cell-based
ACHN [12] = test: Induction of apoptosis in human ACHN cells assessed as early apoptotic cells at 50 nM measured after 24 hrs by Annexin V-FITC/propidium iodide staining based flow cytometry (reference value: 0%); format: functional
ACHN [13] = test: Down regulation of SLC2A1 mRNA expression in human ACHN cells at 25 to 50 nM measured after 24 hrs by qRT-PCR analysis; format: functional, cell-based
ACHN [14] = test: Induction of apoptosis in human ACHN cells assessed as viable cells at 50 nM measured after 48 hrs by Annexin V-FITC/propidium iodide staining based flow cytometry (reference value: 99.9%); format: functional; conditions: read-out: Activity
ACHN [15] = test: Down regulation of HIF1A mRNA expression in human ACHN cells at 25 to 50 nM measured after 24 hrs by qRT-PCR analysis; format: functional, cell-based
ACHN [16] = test: Down regulation of HK2 mRNA expression in human ACHN cells at 25 to 50 nM measured after 24 hrs by qRT-PCR analysis; format: functional, cell-based
786-0 = test: Cytotoxicity against human 786-O cells assessed as reduction in cell viability measured after 72 hrs by CCK8 assay; format: functional, cell-based; conditions: 786-0, 72 h; outline: as §2
[17] = molecular target: T2, Peroxiredoxin-1 (Homo sapiens); test: Induction of PRDX1 nuclear translocation in human ACHN cells at 25 to 50 nM measured after 24 hrs by DAPI staining-based microscopic analysis; format: cell-based
Outline: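 ACHN cells exposed 24 h to 25 or 50 nM, fixed in 4% paraformaldehyde 10 min and permeabilised with 0.5% Triton X-100. Blocked with 10% FBS, 4 °C, 12 h. Stained with anti-PRDX1 overnight, FITC secondary 2 h RT, DAPI nuclear counterstain. Confocal imaging scored mean fluorescence intensity (n = 9).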

ACHN [18] = test: Cytotoxicity against human ACHN cells assessed as reduction in cell viability measured after 72 hrs by CCK8 assay; format: functional, cell-based; outline: as §2
ACHN [19] = test: Selectivity ratio of IC50 for cytotoxicity against human ACHN cells harboring shPRDX1 gene to IC50 for Cytotoxicity against human ACHN cells; format: functional
ACHN [20] = test: Down regulation of MET mRNA expression in human ACHN cells at 25 to 50 nM measured after 24 hrs by qRT-PCR analysis; format: functional, cell-based

Structure (SMILES): C/C=C(\C)[C@H](O)[C@H](C)/C=C(C)/C=C/C/C(C)=C/Cc1nc(OC)c(OC)c(O)c1C [PIERICIDIN A]
- Activity (ACHN [1]): Active
- pKd (Peroxiredoxin-1): 5.58
- Activity (ACHN [2]): 15.9%
- Activity (ACHN [3]): Active
- Activity (ACHN [4]): 0.28 g
- Activity (Mus musculus): Active
- pIC50 (OS-RC-2): 5.28
- Activity [5]: Non-Toxic
- Activity (ACHN [6]): Active
- Activity (ACHN [7]): 1.1%
- Activity (ACHN [8]): Active
- Activity (ACHN [9]): 1.3%
- Activity [10]: Active
- Activity (ACHN [11]): Active
- Activity (ACHN [12]): 0.9%
- Activity (ACHN [13]): Active
- viability at 0.05 µM (ACHN [14]): 15.9%
- Activity (ACHN [15]): Active
- Activity (ACHN [16]): Active
- pIC50 (786-0): 4.52
- Activity [17]: Active
- pIC50 (ACHN [18]): 6.40
- Ratio IC50 (ACHN [19]): 4
- Activity (ACHN [20]): Active
